Source: PubChem BioAssay (several laboratories)
Autophagy HCS: autophagy modulation, high-content screen; MEF GFP-LC3 puncta imaging; test concentration mostly 10 µM; calls only at 10 µM (by protocol); 190,000 tested, 0.98% active; AID 463193;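 active = percentage of spot-positive cells more than 3 SD above its plate mean, without a fluorescence outlier flag or 80% toxicity; inconclusive = no clear call, values can overlap the other calls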;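 also: spot-positive cell cutoff set from DMSO-treated cells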
KCC2 mod: KCC2 (human) Cl- transport modulation; KCC2 cells, thallium flux FluoZin-2 fluorescence; B-score of Tl+ flux slope (higher = more flux/activation; lower = inhibition) at 10 µM; 190,000 tested, 2.2% active; AID 1456;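 active = thallium flux slope and its plate-corrected score both differing from the plate sample mean at a set confidence after two filtering rounds, in either direction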;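 also: slope of fluorescence scaled to starting intensity during 10 to 20 s after thallium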
WT yeast gro inh: growth inhibition of WT yeast, mitochondrial fusion screen. AID 1362. 190,000 tested, 2.1% active. mitochondrial fusion phenotypic screen, WT strain. inhibition, % at 10 µM; in the data active = inhibition above about 58%; tested in S. cerevisiae
Insulin prom up: MIN6 insulin promoter up-regulation; MIN6 insulin promoter-GFP reporter, high-content imaging; stronger effect = higher value; z-score at 5 µM; 190,000 tested, 0.3% active; AID 1625;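 active = z-score above 3 at 5 µM with at least 500 cells counted in the well; inconclusive = wells under 500 cells, flagged as cytotoxic or low count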
SKKanGAS inh: blocks kanamycin growth of S. pyogenes SKKanGAS strain; inhibition, % at 7.5 µM; AID 1662; 300,000 tested, 1.3% active; BacTiter-Glo, 6 h;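 active = mean replicate score, as percent of positive control median, at least 50; inconclusive = mean below 50 but one replicate at or above 50; inactive = mean and every replicate below 50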;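 also: strain carries kanamycin resistance gene driven by streptokinase promoter and grows in 40 µg/ml kanamycin; loss of luminescence reflects streptokinase promoter inhibition or plain growth inhibition; 0% = median of DMSO wells and 100% = positive control at its reference dose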
Rad51 HR inh: Rad51 (human) homologous recombination inhibition; Q06609; hRad51 DNA strand exchange, fluorescence dequenching; inhibition, % at 10 µM; 200,000 tested, 0.085% active; AID 1385;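 active = inhibition above 40% at the single screening dose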;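 also: 0% = DMSO control wells and 100% = blanks with heterologous ssDNA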
Target sequence (Q06609 whole entry, looked up): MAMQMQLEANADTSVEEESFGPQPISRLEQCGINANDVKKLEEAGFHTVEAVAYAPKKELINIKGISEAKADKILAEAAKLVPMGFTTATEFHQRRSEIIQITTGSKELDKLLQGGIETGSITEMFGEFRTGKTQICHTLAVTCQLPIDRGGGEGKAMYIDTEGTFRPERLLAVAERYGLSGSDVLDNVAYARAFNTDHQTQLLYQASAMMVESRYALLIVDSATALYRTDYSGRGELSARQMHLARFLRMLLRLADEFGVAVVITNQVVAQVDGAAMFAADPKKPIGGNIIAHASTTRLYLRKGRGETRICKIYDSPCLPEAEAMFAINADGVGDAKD
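material = hRad51 filaments on single-stranded DNA | timing = filaments 15 min 37 °C, then compound 30 min | signal = FRET fluorescence dequenching, excitation 485 nm, emission 520 nm | benchmarks = control wells and blank wells on each plate | evaluation = percent inhibition relative to plate controls and blanks | compound = 10 µM final, single point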
KCC2 secondary: confirmation of human KCC2 transport modulators | shares compounds with KCC2 mod | HEK293-KCC2, thallium flux, FluoZin2 fluorescence; stronger effect = higher value | normalised thallium flux (F/F0 slope) at 10 µM | 3,700 tested, 15% active | AID 1713;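 active = thallium flux slope above the same plate's solvent-only control mean plus 3 SD; inconclusive = the two replicate wells disagree; inactive = no significant difference from solvent-only control wells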
KCC2 bumet counter: thallium flux despite bumetanide block in KCC2 cells, secondary assay 3; shares compounds with KCC2 mod; HEK293-KCC2 + bumetanide/ouabain, thallium flux FluoZin2; stronger effect = higher value; normalized thallium flux at 10 µM; 3,700 tested, 49% active; AID 1714;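 active = thallium entry rate above the same plate's blocked-transporter control wells by more than 3 SD; inconclusive = the two repeat wells disagree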;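 also: raw slope of fluorescence over initial fluorescence between 10 and 20 s after thallium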
KCC2 sec2: confirmation of human KCC2 transport modulators. shares compounds with KCC2 mod. HEK293-KCC2, thallium flux FluoZin2 fluorescence; actives lie on both sides; F/F0 rise rate, 10–20 s post-thallium. normalized thallium flux at 10 µM. 3,700 tested, 23% active;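 active = thallium flux slope more than 3 SD above or below the plate's solvent-only control mean, mostly below; inconclusive = the two repeat wells disagreed; inactive = no significant shift from solvent-only controls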;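 also: raw slope with 0.1% DMSO as baseline and bumetanide as block control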
HEK293 Tl flux: parental HEK flux effect, counter-screen. shares compounds with KCC2 mod. HEK293 parental cells, thallium flux FluoZin2, ouabain; baseline-ratio fluorescence slope, 10–20 s after thallium. thallium flux rate (normalised fluorescence) at 10 µM. 3,700 tested, 46% active. AID 1716;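 active = thallium flux rate significantly above the same plate's solvent-only control wells, beyond their mean plus 3 SD; inconclusive = the two replicate wells gave conflicting results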
KCC2 ouabain: modulates human KCC2 on retest with ouabain; raw Tl+ flux slope (below DMSO = inhibition, above = activation) at 10 µM; AID 1717; shares compounds with KCC2 mod; 3,700 tested, 48% active; HEK293-KCC2, thallium flux FluoZin2 fluorescence; bidirectional: low = inhibitor, high = activator;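 active = thallium flux slope beyond 3 SD from same-plate DMSO control mean in most replicates, usually higher, sometimes lower; inconclusive = repeat tests gave conflicting results; inactive = no significant difference from controls in most replicates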;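 also: slope of initial-normalized fluorescence between seconds 10 and 20 after thallium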
HEK counter2: counter-screen for KCC2 modulators: effect in parental HEK293 cells; shares compounds with KCC2 mod; thallium flux FluoZin-2 fluorescence slope; 3,700 tested, 33% active; thallium flux slope at 10 µM;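 active = thallium flux slope above the same plate's solvent-control mean plus 3 SD in both duplicate wells; inconclusive = duplicate wells that disagreed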;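 also: run without ouabain in cells lacking the KCC2 cotransporter; slope of fluorescence scaled to its starting value between 10 and 20 s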
An asterisk follows results filed as active; i = inactive; ? = inconclusive; . = no result given. Shown are actives, neighbours in structure and some others; about 4.2% of the full set was active somewhere.

SMILES	Autophagy HCS	KCC2 mod	WT yeast gro inh	Insulin prom up	SKKanGAS inh	Rad51 HR inh	KCC2 secondary	KCC2 bumet counter	KCC2 sec2	HEK293 Tl flux	KCC2 ouabain	HEK counter2
C=CCNC(=S)NNc1nc(Nc2ccccc2)nc(N2CCCCC2)n1	i	-1.6	2	-0.49	8	7	.	.	.	.	.	.
COc1ccc(C2/C=C\CN(C(=O)CC(C)C)CC(=O)N2Cc2ccc(F)cc2)cc1 (centres undefined)	.	-3*	.	0.81	6	1	0.016	0.0034	0.025*	0.0059*	0.015	0.0087
CCOC(=O)C1=NN(C(=O)c2cccc(Br)c2)C(O)(C(C)(C)C)C1 (centres undefined)	.	107*	.	-0.35	90*	12	0.048*	0.13*	0.052*	?	0.099*	0.039*
COCCn1nnnc1C(CC(C)C)N1CCN(C(=O)c2ccco2)CC1 (centres undefined)	i	7.5*	3	0.79	.	7	0.0064	0.0046	0.032	0.0085	0.019	0.0099
C=CCn1c(O)c(N=NC(=S)Nc2ccc(OC)c(Cl)c2)c2ccccc21	i	21*	-7	-2.6	-23	.	0.0065	0.029*	0.035	0.024*	0.028*	0.016*
Cc1cccc(-n2ncc3c(NCc4ccccc4)ncnc32)c1	i	0.46	10	.	17	-6	.	.	.	.	.	.
CCN1CCC(O)(C#Cc2ccccc2)CC1	.	.	.	.	0	.	.	.	.	.	.	.
C/C(=N/NC(=O)c1ccccn1)c1ccncc1	.	.	.	.	-1	.	.	.	.	.	.	.
c1ccc(-c2nc(CSc3n[nH]c(-c4cccs4)n3)cs2)cc1	i	-3.8*	12	0.15	-13	5	0.0063	0.0045	0.024*	0.0067	0.016	0.01
NNC(=O)Cn1c(-c2ccccn2)nc2ccccc21	.	.	.	.	-2	.	.	.	.	.	.	.
Cn1c(=O)c([N+](=O)[O-])c(NCc2ccccc2Cl)c2ccccc21	.	-4.5*	.	-0.56	1	-15	0.0078	0.004	?	0.0063*	?	?
O=C(Nc1ccc(F)cc1)c1cccnn1	.	.	.	.	2	.	.	.	.	.	.	.
O=C(N/N=C/c1cccc(Br)c1)c1ccc(Cn2cc(Br)cn2)o1	i	-1.6	41	-0.42	8	5	.	.	.	.	.	.
O=C(NC(=S)N1CCN(C2CCCCC2)CC1)c1ccccc1	i	35*	0	0.69	-3	0	0.033*	0.053*	0.047*	0.03*	0.038*	0.035*
Cc1cccc(C(=O)NNC(=O)Nc2ccccc2)c1	i	0.44	-3	-0.22	7	6	.	.	.	.	.	.
CCN(CC)CCCn1c(=S)[nH]c2ncccc2c1=O	i	1.2	9	0.8	3	-4	.	.	.	.	.	.
COc1cccc(-c2nnc(SCC3CNC(=O)O3)n2-c2ccc(Cl)cc2)c1 (centres undefined)	i	-0.098	2	-0.12	3	6	.	.	.	.	.	.
Cc1ccc(C)c(NC(=S)N/N=C2/CCCCc3ccccc32)c1	i	9.6*	56	.	55*	8	0.0064	0.036*	0.047*	0.037*	0.038*	0.038*
Cn1c(/N=C/c2cccs2)nc2ccccc21	i	.	5	-0.2	2	3	.	.	.	.	.	.
Cc1ccc(Nc2nnc(SC/C(O)=C(\C#N)c3nc4ccccc4[nH]3)s2)c(C)c1	i	-4.2*	13	0.8	27	-18	?	0.0071	?	?	0.014*	0.012*
COc1ccc(NC(=O)C2C3C=CC4(O3)C2C(=O)N(CCN2CCCCC2)C4C(=O)NC2CCCC(C)C2C)cc1 (centres undefined)	.	.	.	.	-6	.	.	.	.	.	.	.
O=C(NC1CCCCC1)c1sc(=S)n2c1[nH]c(=O)c1ccccc12	i	8.7*	64*	-0.22	60*	-3	0.0081	0.033*	0.041*	0.025*	0.035*	0.027*
O=S(=O)(Nc1nc2ccccc2s1)c1ccc(Cl)nc1	.	-0.47	.	0.3	10	4	.	.	.	.	.	.
Cc1cc(Cl)ccc1OCc1n[nH]c(=S)n1C1CCCCC1	i	16*	94*	0.63	37	-2	0.0072	0.041*	0.049*	0.04*	0.036*	0.031*
CC(=O)SCC(=O)N=c1sc2cc(F)ccc2n1C	i	.	-3	-0.51	-3	17	0.0069	0.0059*	0.03	?	0.019	0.011
SMILES	Autophagy HCS	KCC2 mod	WT yeast gro inh	Insulin prom up	SKKanGAS inh	Rad51 HR inh	KCC2 secondary	KCC2 bumet counter	KCC2 sec2	HEK293 Tl flux	KCC2 ouabain	HEK counter2
CSc1sc(C(=O)O)c2c1C(=O)CCC2	i	-4*	13	0.43	2	1	0.0099	?	0.035	0.0076	0.023	0.011
O=C(CSc1nnc(-c2ccc(O)cc2)n1Cc1ccco1)N1CCc2ccccc2C1	i	-3.7*	-25	-0.67	-11	-5	0.0071	0.004	0.023*	0.0069	0.013*	0.0099
C/C(=N\NC(=O)c1ccco1)c1cc2ccccc2o1	i	1.7	11	0.9	-4	.	.	.	.	.	.	.
NC(=O)NOCc1ccccc1F	i	0.71	-2	-0.71	-7	.	.	.	.	.	.	.
O=C(/C=C/c1ccccc1)NCCSCc1ccccc1Cl	i	-3.8*	-8	0.7	-11	-9	0.0066	0.0048	0.034	0.0074	0.017*	0.011
COC(=O)CCC(=O)N1CCC(CCC(=O)NCc2ccc(F)cc2)CC1	.	.	.	.	0	.	.	.	.	.	.	.
Cc1nc(NCc2cccnc2)c2c3c(sc2n1)CCCC3	i	0.0033	-7	-0.65	5	7	.	.	.	.	.	.
CCc1ccc(C(=O)COC(=O)c2cc([N+](=O)[O-])ccc2NCCO)cc1	i	-4.3*	34	-2.7	6	5	0.0062	0.0053	0.023*	0.0081	0.015*	0.011
N#Cc1nc(Cc2cccc3ccccc23)oc1NCCN1CCOCC1	i	-4.5*	-19	0.02	-1	0	0.0059	0.0047	0.023*	0.0069	?	0.01
CCOc1ccc2nc(SC3CC(=O)N(c4ccccc4)C3=O)sc2c1 (centres undefined)	i	1.2	7	0.52	6	3	.	.	.	.	.	.
